# Source: ChEMBL document CHEMBL5550082, “Discovery of pyrazolo[3,4-d]pyrimidines as novel mitogen-activated protein kinase kinase 3 (MKK3) inhibitors” (Bioorg Med Chem, 2024)
# Activity calls are given as the source filed them. The rule behind the calls is not given here.
# Test system: not listed separately
# Test: Inhibition of N-terminal GST-tagged recombinant human MKK3 […]/T193E mutant expressed in baculovirus infected Sf9 insect cells using STK-3-biotin as substrate at 5 uM preincubated for 30 mins followed by substrate/ATP addition measured after 90 mins by TR-FRET assay relative to control
# Details: time 120.0 min
# Outline: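 GST-tagged MKK3 S189E/T193E (MKK3E), glutathione-purified from baculovirus-infected Sf9 cells, was used at 100 nM. It was preincubated 30 min at room temperature with compound, then 1 µM ATP and 1 µM STK-3-biotin peptide were added and reacted at least 90 min at 30 °C. Reactions were stopped with Eu-antibody and streptavidin-XL665, and HTRF was read as the 665/620 nm ratio.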
row,Structure (SMILES),inhibition
1,CC(C)(C)n1nc(-c2ccccc2)c2c(N)ncnc21,34.8%
2,CC(C)(C)n1nc(-c2ccc(F)c(C(=O)NCCO)c2)c2c(N)ncnc21,5.2%
3,CC(C)(C)n1nc(-c2cccc3cnccc23)c2c(N)ncnc21,12.4%
4,CC(C)(C)n1nc(-c2cccc(C#N)c2)c2c(N)ncnc21,inactive
5,CC(C)(C)n1nc(-c2ccc(F)c(C#N)c2)c2c(N)ncnc21,35.6%
6,CC(C)(C)n1nc(-c2ccc(F)c(Cl)c2)c2c(N)ncnc21,39.3%
7,CC(C)(C)n1nc(-c2ccc(N)c3ccccc23)c2c(N)ncnc21,54.8%
8,CC(C)(C)n1nc(-c2cc(F)c(O)c(F)c2)c2c(N)ncnc21,44.9%
9,CC(C)(C)n1nc(-c2cccc(C(=O)NC3CC3)c2)c2c(N)ncnc21,7.1%
10,CC(C)(C)n1nc(-c2ccnc3ccccc23)c2c(N)ncnc21,3.4%
11,CC(C)(C)n1nc(-c2ccc(S(=O)(=O)NC3CC3)cc2)c2c(N)ncnc21,12.6%
12,CC(C)(C)n1nc(-c2cccc(Cl)c2)c2c(N)ncnc21,19.8%
13,CC(C)NC(=O)c1ccc(-c2nn(C(C)(C)C)c3ncnc(N)c23)cc1,26.4%
14,CC(C)(C)n1nc(-c2ccc3ncccc3c2)c2c(N)ncnc21,28.2%
15,CC(C)(C)n1nc(-c2ccccc2F)c2c(N)ncnc21,37.4%
16,CC(C)(C)n1nc(-c2cccc3cn[nH]c23)c2c(N)ncnc21,inactive
17,CC(C)(C)n1nc(-c2cccc(Cl)c2F)c2c(N)ncnc21,35.2%
18,CC(C)(C)n1nc(-c2cc(Cl)cc(Cl)c2)c2c(N)ncnc21,23.4%
19,CC(C)(C)n1nc(-c2ccc3[nH]ccc3c2)c2c(N)ncnc21,58.2%

# Test system: not listed separately
# Test: Aqueous solubility of compound
# Assay type: physicochemical
# Details: water (aqueous)
row,Structure (SMILES),solubility
1,CC(C)n1nc(-c2cc3cc(O)ccc3[nH]2)c2c(N)ncnc21,6 µg/mL

# Target: T1, Dual specificity mitogen-activated protein kinase kinase 3 (Homo sapiens, UniProt P46734)
# T1 sequence (P46734 whole entry): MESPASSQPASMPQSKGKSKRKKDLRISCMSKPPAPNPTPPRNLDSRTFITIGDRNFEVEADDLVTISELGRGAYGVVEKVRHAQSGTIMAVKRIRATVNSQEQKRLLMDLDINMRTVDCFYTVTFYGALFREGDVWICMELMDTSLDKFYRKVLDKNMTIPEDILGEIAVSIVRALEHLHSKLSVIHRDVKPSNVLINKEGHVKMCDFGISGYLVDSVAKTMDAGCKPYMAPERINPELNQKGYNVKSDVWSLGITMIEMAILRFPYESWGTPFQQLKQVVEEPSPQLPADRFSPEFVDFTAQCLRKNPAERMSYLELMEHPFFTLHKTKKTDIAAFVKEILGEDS
# Test: Displacement of tracer K-9 from C-terminal NanoLuc fused full-length MKK3 (unknown origin) transfected in HEK293T cells by BRET assay
# Assay type: cell-based
# Details: not given
# Outline: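 HEK293T cells in DMEM with 10 % FBS were transiently transfected with full-length wild-type MKK3 carrying a C-terminal NanoLuc fusion and cultured 48 h at 37 °C. The cells were then resuspended in Opti-MEM at 2×10^5 cells/mL. Tracer K-9 was added at 1.0 μM final with compound dilutions (2 % DMSO final) for 2 h. After NanoLuc substrate plus extracellular inhibitor, emissions at 460 and 610 nm were read as mBRET, normalized, and fitted to give IC50.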
row,Structure (SMILES),IC50
1,CC(C)(C)n1nc(-c2cc(F)c(O)c(F)c2)c2c(N)ncnc21,145 µM

# Target: Death-associated protein kinase 3 (Homo sapiens) (UniProt O43293)
# Test: Displacement of Eu-Streptavidin from human DAPK3 by TR-FRET assay
# Details: not given
# Outline: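 Human DAPK3, biotinylated in vivo during expression, tested in a TR-FRET assay measuring competitive displacement of a generic ATP-competitive fluorescent tracer. Compound tested at a single concentration of 1 µM. Displacement is relative to vehicle: DMSO sets 0 % and a reference inhibitor specific to the kinase sets 100 %.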
# Sequence of Death-associated protein kinase 3 (Homo sapiens) (O43293 whole entry, looked up): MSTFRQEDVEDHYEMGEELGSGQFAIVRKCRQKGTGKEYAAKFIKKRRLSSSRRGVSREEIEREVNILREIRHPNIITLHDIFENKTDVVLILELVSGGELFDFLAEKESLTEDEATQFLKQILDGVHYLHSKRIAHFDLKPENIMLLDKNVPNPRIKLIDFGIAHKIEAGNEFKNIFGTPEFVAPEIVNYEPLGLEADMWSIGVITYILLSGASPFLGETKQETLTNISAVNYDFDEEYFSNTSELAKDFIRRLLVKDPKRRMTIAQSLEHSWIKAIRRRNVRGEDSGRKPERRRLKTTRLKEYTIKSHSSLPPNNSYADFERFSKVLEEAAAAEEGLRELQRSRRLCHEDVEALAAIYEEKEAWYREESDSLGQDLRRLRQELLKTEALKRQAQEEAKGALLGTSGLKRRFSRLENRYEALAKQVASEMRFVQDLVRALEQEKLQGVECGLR
row,Structure (SMILES),Activity
1,CC(C)(C)n1nc(-c2cc(F)c(O)c(F)c2)c2c(N)ncnc21,> 80%
2,CC(C)n1nc(-c2cc3cc(O)ccc3[nH]2)c2c(N)ncnc21,Active
